In brackets after ≈: the same amount, converted by molar mass. Some results are limits rather than exact numbers.

Experimental findings from ChEMBL document CHEMBL5532695, “4-Trifluoromethyl bithiazoles as broad-spectrum antimicrobial agents for virus-related bacterial infections or co-infections” (RSC Med Chem, 2024) are described below.

In series [1] the test system is rhinovirus A16. Nature of the series: Antiviral activity against 7 times rupintrivir passaged resistance model of Human rhinovirus 16 infected in human HeLa cells assessed as inhibition of viral replication. It is filed as functional, organism-based. The note with it: Rhinovirus A. A digest of the protocol: (§1)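 HeLa cells infected with RVA16 and serially passaged under compound, supernatants harvested at extensive CPE (3–6 dpi), clarified and titrated on HeLa; each passage used prior virus at MOI 0.01, drug concentration doubled when possible; after 7 passages RNA sequenced. Antiviral read-out: HeLa at 33 °C, 48 h, VP3 immunostaining with HRP secondary; EC50 from variable-slope sigmoidal fit.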

Series [2] relates to rhinovirus A16. Nature of the series: Antiviral activity against 7 times N-(4'-(Trifluoromethyl)-2-((3-(trifluoromethyl)phenyl)amino)-[4,5'-bithiazol]-2'-yl)benzamide passaged resistance model of Human rhinovirus 16 infected in human HeLa cells assessed as inhibition of viral replication. Format: functional, organism-based. The note with it: Rhinovirus A. An outline of the steps: as §1

Series [3] concerns rhinovirus A16. The experiment in a line: microbe, parasite or virus in culture. The note with it: Rhinovirus A, HeLa, 48 h.
The test system of the next series is Klebsiella pneumoniae. Nature of the series: Synergistic antibacterial activity against Klebsiella pneumoniae ATCC 13833 incubated for 18 to 24 hrs in presence of colistin by broth microdilution method. It is filed as functional. The note with it: time 18-24 hrs. For orientation: Broth dilution looks for growth in wells or tubes with falling amounts of substance.

The subject of series [4] is Staphylococcus epidermidis. The experiment in a line: Bactericidal activity against linezolid-resistant Staphylococcus epidermidis SI-1266 assessed as reduction in microbial growth measured after 18 hrs by CLSI based broth microdilution method. Format: functional.
For series [5], the system named is Streptococcus pyogenes. Nature of the series: Antibacterial activity against Streptococcus pyogenes ATCC 12344 assessed as reduction in microbial growth measured after 18 hrs by CLSI based broth microdilution method. Format: functional. A digest of the protocol: (§2)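 MIC by CLSI broth microdilution in Mueller–Hinton medium, triplicate. Inoculum 5 × 10^4 CFU per well. Compounds taken up in DMSO (50 mg mL−1 stock) and diluted in medium. Read after 18 h at 35 ± 2 °C.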

The test system of series [6] is Enterococcus faecium. The experiment in a line: Bactericidal activity against Vancomycin resistant Enterococcus faecium SI-1831 assessed as reduction in microbial growth measured after 18 hrs by CLSI based broth microdilution method. It is filed as functional.
Series [7] deals with Bacillus subtilis. Nature of the series: Antibacterial activity against Bacillus subtilis ATCC 6633 assessed as reduction in microbial growth measured after 18 hrs by CLSI based broth microdilution method. Format: functional. A digest of the protocol:
as §2

Series [8] deals with Streptococcus pyogenes. The experiment in a line: Bactericidal activity against Streptococcus pyogenes ATCC 12344 assessed as reduction in microbial growth measured after 18 hrs by CLSI based broth microdilution method. It is filed as functional. An outline of the steps: (§3)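 MBC by CLSI broth microdilution in Mueller–Hinton medium, triplicate. Inoculum 5 × 10^4 CFU per well. Read after 18 h at 35 ± 2 °C.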

Series [9] concerns Staphylococcus aureus. The experiment in a line: Antibacterial activity against methicillin-resistant Staphylococcus aureus ATCC 43300 assessed as reduction in microbial growth measured after 18 hrs by CLSI based broth microdilution method. It is filed as functional. An outline of the steps:
(§4)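 Gram-positive clinical isolates; compounds dissolved in DMSO (50 mg mL−1 stock) and diluted in medium; MIC by CLSI broth microdilution in Mueller–Hinton medium, inoculum 5 × 10^4 CFU per well, read after 18 h at 35 ± 2 °C; triplicate.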

The test system of series [10] is Acinetobacter baumannii. The experiment in a line: Synergistic antibacterial activity against colistin/carbapenem resistant MDR Acinetobacter baumannii N50 incubated for 18 to 24 hrs in presence of colistin by broth microdilution method. It is filed as functional. The note with it: time 18-24 hrs. A digest of the protocol:
(§5)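 Minimum antibacterial concentration (MAC) by broth microdilution in Mueller–Hinton medium with a fixed subinhibitory colistin concentration of 2 μg mL−1 against colistin-resistant Gram-negative clinical isolates; inoculum 5 × 10^4 CFU per well, 35 ± 2 °C; triplicate.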

Series [11] has as its system Staphylococcus warneri. Nature of the series: Bactericidal activity against oxacillin-resistant Staphylococcus warneri SI-5/2011 assessed as reduction in microbial growth measured after 18 hrs by CLSI based broth microdilution method. Format: functional.
Series [12] concerns Staphylococcus aureus. Nature of the series: Bactericidal activity against methicillin-resistant Staphylococcus aureus ATCC 43300 assessed as reduction in microbial growth measured after 18 hrs by CLSI based broth microdilution method. It is filed as functional.
Series [13] relates to Enterococcus faecium. Nature of the series: Antibacterial activity against Vancomycin resistant Enterococcus faecium SI-3856B assessed as reduction in microbial growth measured after 18 hrs by CLSI based broth microdilution method. It is filed as functional. A digest of the protocol:
as §4

The test system of a further series is enterovirus D68. Nature of the series: microbe, parasite or virus in culture. The note with it: Enterovirus D, HeLa, 48 h.
Series [14] deals with Enterococcus faecium. The experiment in a line: Antibacterial activity against Vancomycin/teicoplanin resistant Enterococcus faecium SI-759 assessed as reduction in microbial growth measured after 18 hrs by CLSI based broth microdilution method. Format: functional. An outline of the steps: as §4
Another series relates to Zika virus. The experiment in a line: microbe, parasite or virus in culture. The note with it: Vero C1008, 72 h.
The test system of series [15] is Pseudomonas aeruginosa. Nature of the series: Synergistic antibacterial activity against Pseudomonas aeruginosa ATCC 27853 incubated for 18 to 24 hrs in presence of colistin by broth microdilution method. It is filed as functional. The note with it: time 18-24 hrs.
In series [16] the test system is Enterococcus faecium. The experiment in a line: Bactericidal activity against Vancomycin/teicoplanin resistant Enterococcus faecium SI-759 assessed as reduction in microbial growth measured after 18 hrs by CLSI based broth microdilution method. Format: functional.
A short description of series [17]: Cytotoxicity against human HeLa cells assessed as reduction in cell viability by MTT assay. Format: toxicity, cell-based. A digest of the protocol:
(§6)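 MTT viability on HeLa or VeroE6 cells, run in parallel with the antiviral assays. CC50 from variable-slope sigmoidal dose–response regression.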

Series [18] deals with Escherichia coli. Nature of the series: Synergistic antibacterial activity against colistin resistant mcr-positive Escherichia coli SI-63 incubated for 18 to 24 hrs in presence of colistin by broth microdilution method. It is filed as functional. The note with it: time 18-24 hrs. An outline of the steps:
as §5

In series [19] the test system is Enterococcus faecalis. The experiment in a line: Antibacterial activity against Enterococcus faecalis ATCC 29212 assessed as reduction in microbial growth measured after 18 hrs by CLSI based broth microdilution method. Format: functional. An outline of the steps:
as §2

Series [20] concerns Staphylococcus haemolyticus. Nature of the series: Antibacterial activity against oxacillin-resistant Staphylococcus haemolyticus SI-6/2011 assessed as reduction in microbial growth measured after 18 hrs by CLSI based broth microdilution method. Format: functional. A digest of the protocol: as §4
A short description of series [21]: Cytotoxicity against african green monkey Vero E6 cells assessed as reduction in cell viability by MTT assay. It is filed as toxicity, cell-based. The note with it: chlorocebus sabaeus, Vero E6 cells (Vero C1008). An outline of the steps:
as §6
(Tetrazolium assays rely on reduction of a dye to a coloured formazan, in cell work by metabolically active cells.)

Series [22] concerns Staphylococcus aureus. Nature of the series: Antibacterial activity against Staphylococcus aureus ATCC 25923 assessed as reduction in microbial growth measured after 18 hrs by CLSI based broth microdilution method. Format: functional. A digest of the protocol: as §2
Series [23] deals with Staphylococcus warneri. Nature of the series: Antibacterial activity against oxacillin-resistant Staphylococcus warneri SI-5/2011 assessed as reduction in microbial growth measured after 18 hrs by CLSI based broth microdilution method. Format: functional. A digest of the protocol:
as §4

Series [24] deals with Enterococcus faecium. Nature of the series: Antibacterial activity against Vancomycin resistant Enterococcus faecium SI-1831 assessed as reduction in microbial growth measured after 18 hrs by CLSI based broth microdilution method. Format: functional. A digest of the protocol: as §4
Series [25] concerns Pseudomonas aeruginosa. Nature of the series: Synergistic antibacterial activity against colistin resistant MDR Pseudomonas aeruginosa SI-270 incubated for 18 to 24 hrs in presence of colistin by broth microdilution method. Format: functional. The note with it: time 18-24 hrs. An outline of the steps:
as §5

In series [26] the test system is Enterococcus faecium. The experiment in a line: Bactericidal activity against Vancomycin resistant Enterococcus faecium SI-3856B assessed as reduction in microbial growth measured after 18 hrs by CLSI based broth microdilution method. It is filed as functional.
The test system of series [27] is Escherichia coli. The experiment in a line: Synergistic antibacterial activity against Escherichia coli CCUGT incubated for 18 to 24 hrs in presence of colistin by broth microdilution method. It is filed as functional. The note with it: time 18-24 hrs.
Series [28] relates to Staphylococcus aureus. Nature of the series: Bactericidal activity against Staphylococcus aureus ATCC 25923 assessed as reduction in microbial growth measured after 18 hrs by CLSI based broth microdilution method. It is filed as functional. An outline of the steps:
as §3

For series [29], the system named is Enterococcus faecalis. The experiment in a line: Bactericidal activity against Enterococcus faecalis ATCC 29212 assessed as reduction in microbial growth measured after 18 hrs by CLSI based broth microdilution method. It is filed as functional. A digest of the protocol:
as §3

In series [30] the test system is Bacillus subtilis. Nature of the series: Bactericidal activity against Bacillus subtilis ATCC 6633 assessed as reduction in microbial growth measured after 18 hrs by CLSI based broth microdilution method. It is filed as functional. A digest of the protocol: as §3
The subject of series [31] is Acinetobacter baumannii. The experiment in a line: Synergistic antibacterial activity against Acinetobacter baumannii ATCC 17978 incubated for 18 to 24 hrs in presence of colistin by broth microdilution method. It is filed as functional. The note with it: time 18-24 hrs.
The target of series [32] is Phosphatidylinositol 4-kinase beta (Homo sapiens, UniProt Q9UBF8). Nature of the series: Inhibition of recombinant full length his tagged PI4KB (unknown origin) incubated for 10 mins in presence of ATP by ADP-glo kinase assay. The note with it: read-out: IC50.
Chain of Phosphatidylinositol 4-kinase beta (Q9UBF8 whole entry): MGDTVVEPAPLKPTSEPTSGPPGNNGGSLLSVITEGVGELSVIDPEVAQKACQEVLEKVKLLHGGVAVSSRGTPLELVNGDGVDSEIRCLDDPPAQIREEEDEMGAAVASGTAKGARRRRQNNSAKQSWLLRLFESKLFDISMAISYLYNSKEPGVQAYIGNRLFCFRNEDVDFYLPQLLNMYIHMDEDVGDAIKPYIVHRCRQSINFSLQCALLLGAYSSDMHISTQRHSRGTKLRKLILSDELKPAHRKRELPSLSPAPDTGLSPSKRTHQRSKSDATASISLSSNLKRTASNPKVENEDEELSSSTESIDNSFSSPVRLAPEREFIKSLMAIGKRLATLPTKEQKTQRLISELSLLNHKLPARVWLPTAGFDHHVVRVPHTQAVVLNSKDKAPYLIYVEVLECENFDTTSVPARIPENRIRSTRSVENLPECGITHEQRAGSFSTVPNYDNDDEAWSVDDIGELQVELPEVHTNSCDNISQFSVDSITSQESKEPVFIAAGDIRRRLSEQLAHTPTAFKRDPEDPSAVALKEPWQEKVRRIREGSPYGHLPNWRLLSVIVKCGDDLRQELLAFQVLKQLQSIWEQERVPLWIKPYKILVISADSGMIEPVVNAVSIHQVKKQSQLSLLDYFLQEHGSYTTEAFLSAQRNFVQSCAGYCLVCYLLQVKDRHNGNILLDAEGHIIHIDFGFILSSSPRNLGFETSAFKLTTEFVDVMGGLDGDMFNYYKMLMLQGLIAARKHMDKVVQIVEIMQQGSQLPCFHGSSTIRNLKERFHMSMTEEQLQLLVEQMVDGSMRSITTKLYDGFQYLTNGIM
Series [33] deals with Staphylococcus epidermidis. The experiment in a line: Antibacterial activity against linezolid-resistant Staphylococcus epidermidis SI-1266 assessed as reduction in microbial growth measured after 18 hrs by CLSI based broth microdilution method. Format: functional. A digest of the protocol:
as §4

For series [34], the system named is Staphylococcus aureus. The experiment in a line: Antibacterial activity against Staphylococcus aureus. It is filed as functional.

One may read the EC50 as the concentration needed to bring the measured effect to its halfway point. Consider `CCOC(=O)/C=C/[C@H](C[C@@H]1CCNC1=O)NC(=O)[C@@H](CC(=O)[C@@H](NC(=O)c1cc(C)on1)C(C)C)Cc1ccc(F)cc1` [RUPINTRIVIR], for which the results for the EC50 in the series on rhinovirus A16 [1], with rhinovirus A16 [2] and in the series with rhinovirus A16 [3] were 0.014 µM, 0.005 µM and 0.002 µM, respectively.
Usually MBC stands for the lowest tested concentration that kills the bacteria rather than only halting them. One may read the MIC as the lowest concentration that inhibits growth of the organism. A word on the IC50: it is the concentration at which inhibition is half-maximal. The CC50 is the concentration giving 50% cytotoxicity. For `CC(C)(C)C(=O)Nc1nc(C(F)(F)F)c(-c2csc(Nc3cccc(C(F)(F)F)c3)n2)s1`, the MAC was 4 µg/mL in the series with Klebsiella pneumoniae; 0.03 µg/mL in the series with Acinetobacter baumannii [10]; above 64 µg/mL in the series with Pseudomonas aeruginosa [15]; 0.5 µg/mL with Escherichia coli [18]; 2 µg/mL in the series on Pseudomonas aeruginosa [25]; 4 µg/mL in the series on Escherichia coli [27]. Moreover, the MAC in the series on Acinetobacter baumannii [31] worked out at 4 µg/mL. The minimum bactericidal concentration (MBC) in series [4] was above 64 µg/mL; in the series on Enterococcus faecium [6], above 64 µg/mL; in the series on Streptococcus pyogenes [8] it was 4 µg/mL; in the series on Staphylococcus warneri [11], 64 µg/mL; in the series on Staphylococcus aureus [12] it was 32 µg/mL; in the series with Enterococcus faecium [16] it was 4 µg/mL. Also, the MBC was above 64 µg/mL in the series with Enterococcus faecium [26], 32 µg/mL with Staphylococcus aureus [28], above 32 µg/mL in the series on Enterococcus faecalis [29] and 8 µg/mL in the series with Bacillus subtilis [30]. In addition, the minimal inhibitory concentration (MIC) is 4 µg/mL in the series on Streptococcus pyogenes [5]; 4 µg/mL with Bacillus subtilis [7]; 4 µg/mL in the series with Staphylococcus aureus [9]; 4 µg/mL with Enterococcus faecium [13]; 2 µg/mL in the series on Enterococcus faecium [14]; 8 µg/mL in the series on Enterococcus faecalis [19]. In addition, the MIC in series [20] is above 64 µg/mL; with Staphylococcus aureus [22], 8 µg/mL; in the series with Staphylococcus warneri [23], 4 µg/mL; in the series with Enterococcus faecium [24], 2 µg/mL; in series [33], 16 µg/mL. The IC50 in the series with enterovirus D68 was 8.37 µM; with Zika virus, 11.5 µM; with rhinovirus A16 [3] it was 1.82 µM; in series [32], above 50 µM. Moreover, the CC50 is 46 µM in series [17] and above 50 µM in [21].
`CC(C)(C)C(=O)Nc1nc(C(F)(F)F)c(-c2csc(Nc3cccc(C(=O)O)c3)n2)s1` came in with an MIC in the series with Staphylococcus aureus [34] of 32 µg/mL (≈ 68 µM).
